Bioassay records: PubChem, several laboratories
hERG rescue: hERG rescue from dofetilide block, primary screen, cell-based, CHO-hERG, FluxOR thallium flux, dofetilide IC70 | dofetilide IC70 present | activation (rescue from dofetilide block), less the hit threshold, % at 10 µM | 0.51% of 310,000 active;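 active means activation above the mean of controls blocked by dofetilide plus 5 SD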;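 further: thallium influx through hERG after potassium depolarization seen as dye fluorescence rise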
KCNQ1 block: inhibitors of human KCNQ1 channel, primary screen, cell-based, thallium flux, high-throughput. B-score at 10 µM. Potassium voltage-gated channel subfamily KQT member 1 (Homo sapiens), P51787. CHO-K1 KCNQ1, FluxOR thallium flux fluorescence; active compounds read high. 1.3% of 310,000 active;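 active means compounds whose thallium flux B-score, printed positive for inhibition, exceeds three library SD while starting fluorescence stays within three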;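 further: channel opened by potassium depolarization with thallium stimulus after 20 min compound exposure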
KCC2 mod: KCC2 cotransporter modulators, thallium flux, primary screen, cell-based, HEK293 KCC2, FluoZin-2 fluorescence, MLSMR | KCC2 cells, thallium flux FluoZin-2 fluorescence | 2.2% of 190,000 active | B-score of Tl+ flux slope (higher = more flux/activation; lower = inhibition) at 10 µM | AID 1456, 2008;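 active means thallium flux slope and its plate-corrected score both differing from the plate sample mean at a set confidence after two filtering rounds, in either direction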;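 further: slope of fluorescence scaled to starting intensity during 10 to 20 s after thallium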
KCNK3 block: human KCNK3 channel inhibitors, primary screen, CHO cells, FluxOR thallium flux, B-score; AID 602410, 2012; FluxOR fluorescence; active compounds read low; 0.84% of 340,000 active; Potassium channel subfamily K member 3 (Homo sapiens), O14649; B-score at 10 µM;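 active means B-score under library mean minus 4 SD, starting fluorescence ratio at most library mean plus 5 SD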;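 further: more negative B-score means stronger inhibition of thallium flux through KCNK3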
Target sequence (O14649 whole entry, looked up): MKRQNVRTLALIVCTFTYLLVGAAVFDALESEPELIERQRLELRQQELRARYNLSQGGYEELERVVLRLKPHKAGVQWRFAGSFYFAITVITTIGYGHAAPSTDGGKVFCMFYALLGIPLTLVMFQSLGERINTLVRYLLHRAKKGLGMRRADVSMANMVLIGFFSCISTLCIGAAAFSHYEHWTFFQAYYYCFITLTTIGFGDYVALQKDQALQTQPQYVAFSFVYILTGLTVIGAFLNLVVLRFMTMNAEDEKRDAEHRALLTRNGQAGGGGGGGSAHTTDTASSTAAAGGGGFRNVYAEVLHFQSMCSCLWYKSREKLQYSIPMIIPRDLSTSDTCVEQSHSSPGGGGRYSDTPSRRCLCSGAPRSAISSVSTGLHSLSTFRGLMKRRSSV
KCNQ1 act: potentiators or activators of KCNQ1 channel, primary screen, cell-based, thallium flux, high-throughput; CHO-K1 KCNQ1, thallium flux FluxOR fluorescence; active compounds read high; B-score at 10 µM; 0.35% of 310,000 active; AID 2648, 2010;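 active means fluorescence ratio B-score, a plate-corrected score, at least three library SD, with initial intensity B-score within 5 SD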
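Medium – assay buffer, equal DMSO in all wells · Material – CHO-K1 cell line with stable KCNQ1 potassium channel expression · Signal – kinetic FluxOR thallium fluorescence, 10-s 1-Hz baseline, 110-s post-stimulus read · Compound – single concentration per compound, DMSO matched to controls · Schedule – 37 °C overnight plating, 90-min dark dye load, 20-min compound pretreatment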
KCNK9 block: KCNK9 potassium channel inhibitors, primary screen, HEK293 cells, thallium flux; Potassium channel subfamily K member 9 (Homo sapiens), Q9NPC2; B-score at 10 µM; AID 488922, 2010; 1.2% of 310,000 active; FluxOR thallium flux fluorescence; active compounds read low;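 active means ratio B-score over 3 SD below the library mean, with starting fluorescence within 5 SD of its mean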;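 further: negative B-score means less thallium flux so channel inhibition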
Target sequence (Q9NPC2 whole entry, looked up): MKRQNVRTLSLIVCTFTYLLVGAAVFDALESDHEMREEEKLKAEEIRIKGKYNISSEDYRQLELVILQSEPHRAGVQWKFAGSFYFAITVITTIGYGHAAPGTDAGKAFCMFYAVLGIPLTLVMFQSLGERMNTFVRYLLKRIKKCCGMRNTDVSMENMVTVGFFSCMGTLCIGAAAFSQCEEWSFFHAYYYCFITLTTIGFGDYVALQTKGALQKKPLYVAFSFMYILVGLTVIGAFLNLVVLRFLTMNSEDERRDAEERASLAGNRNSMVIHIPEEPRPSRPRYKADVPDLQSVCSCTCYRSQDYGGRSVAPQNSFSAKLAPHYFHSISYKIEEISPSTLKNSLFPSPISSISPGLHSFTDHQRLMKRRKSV
KCNK9 block conf: KCNK9 potassium channel inhibitors, confirmation, HEK293 cells, thallium flux, duplicate; shares compounds with KCNK9 block; FluxOR thallium flux fluorescence; inhibition, % at 10 µM; 43% of 4,900 active; AID 492992, 2010;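 active means thallium signal inhibited by more than 5 SD of the compound-free buffer control wells, on both duplicate plates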
Kir2-1 spec: mouse Kir2.1 channel inhibition, confirmation, selectivity assay for KCNK9 modulator project, cell-based, HEK293, thallium flux. Kir2.1 cells, FluxOR thallium flux fluorescence. shares compounds with KCNK9 block. AID 492993, 2010. 4% of 4,900 active. inhibition, % at 10 µM;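 active means thallium signal drop more than 5 SD beyond the mean of the no-compound control wells, seen in both duplicate plates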;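 further: signal is fluorescence rise after thallium addition divided by baseline fluorescence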
KCNK9 uninduced: thallium flux in non-induced HEK293 cells, confirmation, counter-screen for KCNK9 inhibitor project, cell-based, second counter screen, non-induced KCNK9-HEK293 | shares compounds with KCNK9 block | FluxOR thallium flux | inhibition, % at 10 µM | 40% of 4,900 active | AID 492997, 2010;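 active means thallium signal drop beyond 5 SD of the untreated control mean, on both duplicate plates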
Of the large screens only hits and unclear results are named; the others gave an inactive call (follow-up assays come after a bar, where shown). Hits are enriched below; roughly 4.1% of the tested compounds scored in any of these assays.

CC1CC2OC2CC1COC(=O)C1CC2OC2CC1C (stereo not drawn)	none (no result: hERG rescue, KCNQ1 block, KCC2 mod, KCNQ1 act, KCNK9 block)
COc1ccccc1NS(=O)(=O)c1cc(NC(=O)C(C)C)ccc1N1CCCCC1	KCNK9 block -11 | KCNK9 block conf 52% | Kir2-1 spec inactive | KCNK9 uninduced 35%
CC1CCN(Cc2c(C(=O)N/N=C/c3ccc(C(C)(C)C)cc3)nnn2-c2nonc2N)CC1	none (no result: KCC2 mod) | KCNK9 block conf inactive | Kir2-1 spec inactive | KCNK9 uninduced inactive
CCOC(=O)c1c(NC(=O)CSc2nc3ccccc3s2)sc(C)c1C	none (no result: KCC2 mod) | KCNK9 block conf inactive | Kir2-1 spec inactive | KCNK9 uninduced inactive
CCOC(OCC)c1nc(N)[nH]c(=O)c1CCCCc1ccccc1	none (no result: hERG rescue, KCNQ1 block, KCC2 mod, KCNQ1 act, KCNK9 block)
CC(=O)OCCCNc1cc(Sc2nc3ccccc3s2)c2nonc2c1[N+](=O)[O-]	none
CCCCCC(=O)N1CCCC(c2nc(-c3ccc(OC)cc3)no2)C1 (stereo not drawn)	none | KCNK9 block conf inactive | Kir2-1 spec inactive | KCNK9 uninduced inactive
Nc1ccc(O)c2ccccc12	none (no result: KCC2 mod, KCNK3 block)
CN1CCN(C2=C(Cl)C(=O)C(c3cnc(N4CCCCC4)s3)=C(Cl)C2=O)CC1	KCNQ1 block 16, KCNK9 block -17 | KCNK9 block conf inactive | Kir2-1 spec inactive | KCNK9 uninduced 38%
COc1ccc(CSCC(=O)Nc2ccccc2SC)cc1	none | KCNK9 block conf inactive | Kir2-1 spec inactive | KCNK9 uninduced inactive
c1ccc(CCc2nn3c(-c4ccncc4)nnc3s2)cc1	none
CSc1ccc(C(=O)C2CCCN(C(=O)c3cc(C)n(C)n3)C2)cc1 (stereo not drawn)	none (no result: KCC2 mod) | KCNK9 block conf inactive | Kir2-1 spec inactive | KCNK9 uninduced inactive
COCCNC(=O)c1onc(CSc2cc(C)cc(C)c2)c1C(=O)O	none
N#Cc1c(N2CCN(c3ccc([N+](=O)[O-])cc3)CC2)[n+](=O)c2ccc(Cl)cc2n1[O-]	none (no result: hERG rescue, KCNQ1 block, KCC2 mod, KCNQ1 act, KCNK9 block)
CC(=O)Nc1ccc([N+](=O)[O-])cn1	KCNK9 block -8.4 | KCNK9 block conf inactive | Kir2-1 spec inactive | KCNK9 uninduced inactive
O=C(NCc1ccccc1)C1=C[C@H](C2CCCCC2)C[C@H](OCc2ccc(CO)cc2)O1	none | KCNK9 block conf inactive | Kir2-1 spec inactive | KCNK9 uninduced inactive
COc1ccc2nc(NC(=O)CCNC(=O)c3ccco3)sc2c1	none (no result: hERG rescue, KCNQ1 block, KCC2 mod, KCNQ1 act, KCNK9 block)
N#CC1=C(N)OC2=C(CCc3ccccc32)C1c1ccccc1 (stereo not drawn)	KCNK9 block -8.65 | KCNK9 block conf 36.5% | Kir2-1 spec inactive | KCNK9 uninduced 39.5%
COCCC1CCCCN1Cc1cn(-c2ccccc2)nc1-c1ccc2c(c1)OCO2 (stereo not drawn)	none | KCNK9 block conf inactive | Kir2-1 spec inactive | KCNK9 uninduced inactive
Cc1ccc(C)n1N1C(=O)/C(=C\c2ccc(Cl)cc2)SC1=S	none | KCNK9 block conf inactive | Kir2-1 spec inactive | KCNK9 uninduced inactive
CCOc1ccccc1NC(=O)CSc1nnc(-c2ccco2)n1Cc1ccco1	none (no result: KCC2 mod)
COC(=O)c1sc(S(=O)(=O)NC(Cc2ccccc2)C(=O)O)c(C(=O)OC)c1C (stereo not drawn)	none (no result: hERG rescue, KCNQ1 block, KCC2 mod, KCNQ1 act, KCNK9 block)
CC(C)CC1(C)NC(=O)N(CC(=O)Nc2ccccc2Br)C1=O (stereo not drawn)	none (no result: hERG rescue, KCNQ1 block, KCC2 mod, KCNQ1 act, KCNK9 block)
Cc1c(/C=C(\CC(=O)O)c2nc3ccccc3s2)cc(C#N)n1C	none
C/C(=N\NC(=S)NCCc1ccccc1)c1cccs1	KCC2 mod 8.6 | KCNK9 block conf inactive | Kir2-1 spec inactive | KCNK9 uninduced inactive
CCS(=O)(=O)N1CCN(c2ncnc3sc(C)c(C)c23)CC1	none
CC(C)OCCCn1c(=NC(=O)c2cccs2)c(C#N)cc2c(=O)n3ccccc3nc21	KCNK9 block -8.51 | KCNK9 block conf 25.5% | Kir2-1 spec inactive | KCNK9 uninduced 33.0%
COc1ccc(OC)c(NC(=O)c2ccc(NC(C)=O)cc2)c1	none (no result: KCC2 mod)
Cc1nn(C)c(C(=O)NNC(=S)NCc2ccccc2)c1Cl	none (no result: KCC2 mod)
Cc1cccc2nnc(-c3ccccc3)n12	none (no result: hERG rescue, KCNQ1 block, KCC2 mod, KCNQ1 act, KCNK9 block)
COc1cc2c(cc1OC)C(C)N(C(=S)Nc1ccccc1)CC2 (stereo not drawn)	none
O=c1cc(/C=C/c2ccccc2)oc2c1ccc1ccccc12	KCNK9 block -8.33 | KCNK9 block conf inactive | Kir2-1 spec inactive | KCNK9 uninduced inactive
COc1ccc(-n2nc(C(=O)NCC(=O)NCCCN3CC(C)CC(C)C3)c3ccccc3c2=O)cc1OC (stereo not drawn)	none (no result: KCC2 mod)
O=C(N/N=C\c1ccc(Sc2ccccn2)o1)c1cccc(F)c1	none
CCOc1ccc(C(C(=O)NCC2CCCO2)N(Cc2cccnc2)C(=O)c2snc(C(N)=O)c2N)cc1 (stereo not drawn)	none (no result: KCC2 mod)
Cc1ccc(C)c(N2CCN(C(=O)c3cc4c(C)nc5ccccc5c4o3)CC2)c1	KCNK9 block -8.8 (no result: KCC2 mod) | KCNK9 block conf 35% | Kir2-1 spec inactive | KCNK9 uninduced inactive
O=C(Cc1cccc(NC(=O)C2CCCN(C(=O)CCc3ccccc3)C2)c1)Nc1ccc(C(=O)N2CCCCC2)cc1 (stereo not drawn)	none (no result: hERG rescue, KCNQ1 block, KCC2 mod, KCNQ1 act, KCNK9 block)
